In ChEMBL document CHEMBL1129987, “Structure-based design of nonpeptidic HIV protease inhibitors: the sulfonamide-substituted cyclooctylpyramones” (J Med Chem, 1997):

Legend:
[1] = tested on: Human immunodeficiency virus 1; assay: Antiviral activity in HIV-1 infected H9 cells; format: functional; conditions: Human immunodeficiency virus 1, H9; read-out: ED50 (the source's name)
Outline: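 H9 cells infected with HIV-1 IIIB at MOI about 0.005, spun down (200g, 10 min), resuspended at 8 × 10^5 cells/mL in RPMI Complete and mixed with compound; final DMSO 0.1%, triplicate per concentration. After 5 days at 37 °C in 5% CO2, supernatant p24 antigen was measured by ELISA. ED50 is the drug amount that reduces p24 by 50% versus DMSO drug-free controls.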

[2] = Apparent volume of distribution was obtained after intravenous administration of 2.6 mg/kg of drug in male Dawley rats; format: ADME, organism-based; parameters: dose 2.6 mg/kg, route intravenous; conditions: Sprague-Dawley, rat, in vivo, read-out: Vss
[3] = Median cell culture toxic dose was evaluated against H9 cell line; format: ADME, cell-based; conditions: human, H9 cells; read-out: CCTD50
[4] = Maximum concentration was measured after peroral administration of 5.0 mg/kg of drug in male Dawley rats; format: ADME, organism-based; parameters: dose 5 mg/kg, route oral; conditions: Sprague-Dawley, rat, in vivo, po
[5] = Maximum time taken by the drug to reach peak concentration after peroral administration of 5.0 mg/kg of drug in male Dawley rats; format: ADME, organism-based; parameters: dose 5 mg/kg, route oral; conditions: Sprague-Dawley, rat, in vivo, po
[6] = Oral bioavailability in rat (Sprague-Dawley) (male) (dose 5 mg/kg); format: ADME, organism-based; conditions: in vivo
[7] = Total plasma clearance value was obtained after intravenous administration of 2.6 mg/kg of drug in male Dawley rats; format: ADME, organism-based; parameters: dose 2.6 mg/kg, route intravenous; conditions: Sprague-Dawley, rat
[8] = Half-life was measured after intravenous administration of 2.6 mg/kg of drug in male Dawley rats; format: ADME, organism-based; parameters: dose 2.6 mg/kg, route intravenous; conditions: Sprague-Dawley, rat, in vivo
[9] = Total plasma clearance value was obtained after intravenous administration of 2.7 mg/kg of drug in male Dawley rats; format: ADME, organism-based; parameters: dose 2.7 mg/kg, route intravenous; conditions: Sprague-Dawley, rat
[10] = Oral bioavailability in dog (Beagle) (male) (dose 10 mg/kg p.o.); format: ADME, organism-based, Canis lupus familiaris; conditions: in vivo
Outline: (§1)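 Male beagle dogs received a 10 mg/kg oral dose. tmax is reported as a range. Bioavailability was calculated as %F = (AUCpo/AUCiv) × (doseiv/dosepo) against a separate iv study. Values are mean ± SD, n = 3.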

[11] = Oral bioavailability in rat (Sprague-Dawley) (male) (dose 5.2 mg/kg p.o.); format: ADME, organism-based; conditions: in vivo
[12] = Half-life was measured after intravenous administration of 2.7 mg/kg of drug in male Dawley rats; format: ADME, organism-based; parameters: dose 2.7 mg/kg, route intravenous; conditions: Sprague-Dawley, rat, in vivo
[13] = Maximum time taken by the drug to reach peak concentration after peroral administration of 10 mg/kg of drug male in male Beagle dogs; format: ADME, organism-based, Canis lupus familiaris; parameters: dose 10 mg/kg, route oral; conditions: dog, in vivo, po; outline: as §1
[14] = Apparent volume of distribution was obtained after intravenous administration of 1.8 mg/kg of drug in male Beagle dogs; format: ADME, organism-based, Canis lupus familiaris; parameters: dose 1.8 mg/kg, route intravenous; conditions: dog, in vivo, read-out: Vss
[15] = Maximum time taken by the drug to reach peak concentration after peroral administration of 5.2 mg/kg of drug male in Dawley rats; format: ADME, organism-based; parameters: dose 5.2 mg/kg, route oral; conditions: Sprague-Dawley, rat, in vivo, po
[16] = Maximum concentration was measured after peroral administration of 5.2 mg/kg of drug in male Dawley rats; format: ADME, organism-based; parameters: dose 5.2 mg/kg, route oral; conditions: Sprague-Dawley, rat, in vivo, po
[17] = target: Human immunodeficiency virus type 1 protease (Human immunodeficiency virus 1, UniProt Q72874); assay: Binding affinity against HIV-1 protease
[18] = Apparent volume of distribution was obtained after intravenous administration of 2.7 mg/kg of drug in male Dawley rats; format: ADME, organism-based; parameters: dose 2.7 mg/kg, route intravenous; conditions: Sprague-Dawley, rat, in vivo, read-out: Vss
[19] = Total plasma clearance value was obtained after intravenous administration of 1.8 mg/kg of drug in male Beagle dogs; format: ADME, organism-based, Canis lupus familiaris; parameters: dose 1.8 mg/kg, route intravenous; conditions: dog
[20] = Maximum concentration was measured after peroral administration of 10 mg/kg of drug in male Beagle dogs; format: ADME, organism-based, Canis lupus familiaris; parameters: dose 10 mg/kg, route oral; conditions: dog, in vivo, po; outline: as §1
[21] = Half-life was measured after intravenous administration of 1.8 mg/kg of drug in male Beagle dogs; format: ADME, organism-based, Canis lupus familiaris; parameters: dose 1.8 mg/kg, route intravenous; conditions: dog, in vivo
[22] = Apparent volume of distribution was obtained after intravenous administration of 5.1 mg/kg of drug in male Dawley rats; format: ADME, organism-based; parameters: dose 5.1 mg/kg, route intravenous; conditions: Sprague-Dawley, rat, in vivo, read-out: Vss
[23] = Half-life was measured after intravenous administration of 5.1 mg/kg of drug in male Dawley rats; format: ADME, organism-based; parameters: dose 5.1 mg/kg, route intravenous; conditions: Sprague-Dawley, rat, in vivo
[24] = Total plasma clearance value was obtained after intravenous administration of 5.1 mg/kg of drug in male Dawley rats; format: ADME, organism-based; parameters: dose 5.1 mg/kg, route intravenous; conditions: Sprague-Dawley, rat
[25] = (§2) Total plasma clearance value was obtained after intravenous administration of […] mg/kg of drug in male Dawley rats; format: ADME, organism-based; conditions: male, Sprague-Dawley, rat, plasma, 2.8 mg/kg
[26] = Maximum time taken by the drug to reach peak concentration after peroral administration of 5.1 mg/kg of drug in male Dawley rats; format: ADME, organism-based; parameters: dose 5.1 mg/kg, route oral; conditions: Sprague-Dawley, rat, in vivo, po
[27] = Maximum concentration was measured after peroral administration of 5.1 mg/kg of drug in male Dawley rats; format: ADME, organism-based; parameters: dose 5.1 mg/kg, route oral; conditions: Sprague-Dawley, rat, in vivo, po
[28] = (§3) Apparent volume of distribution was obtained after intravenous administration of 2.8 mg/kg of drug in male Dawley rats; format: ADME, organism-based; parameters: dose 2.8 mg/kg, route intravenous; conditions: male, Sprague-Dawley, rat, in vivo, read-out: Vss
[29] = (§4) Half-life was measured after intravenous administration of […] mg/kg of drug in male Dawley rats; format: ADME, organism-based; conditions: male, Sprague-Dawley, rat, in vivo, 2.8 mg/kg
[30] = Oral bioavailability in rat (Sprague-Dawley) (male) (dose 5.1 mg/kg p.o.); format: ADME, organism-based; conditions: in vivo
[31] = Apparent volume of distribution was obtained after intravenous administration of 4.9 mg/kg of drug in male Beagle dogs; format: ADME, organism-based, Canis lupus familiaris; parameters: dose 4.9 mg/kg, route intravenous; conditions: dog, in vivo, read-out: Vss
[32] = Maximum time taken by the drug to reach peak concentration after peroral administration of 5.1 mg/kg of drug male in Dawley rats; format: ADME, organism-based; parameters: dose 5.1 mg/kg, route oral; conditions: Sprague-Dawley, rat, in vivo, po
[33] = Total plasma clearance value was obtained after intravenous administration of 2.5 mg/kg of drug in male Dawley rats; format: ADME, organism-based; parameters: dose 2.5 mg/kg, route intravenous; conditions: Sprague-Dawley, rat
[34] = Total plasma clearance value was obtained after intravenous administration of 4.9 mg/kg of drug in male Beagle dogs; format: ADME, organism-based, Canis lupus familiaris; parameters: dose 4.9 mg/kg, route intravenous; conditions: dog
[35] = Half-life was measured after intravenous administration of 4.9 mg/kg of drug in male Beagle dogs; format: ADME, organism-based, Canis lupus familiaris; parameters: dose 4.9 mg/kg, route intravenous; conditions: dog, in vivo
[36] = Half-life was measured after intravenous administration of 2.5 mg/kg of drug in male Dawley rats; format: ADME, organism-based; parameters: dose 2.5 mg/kg, route intravenous; conditions: Sprague-Dawley, rat, in vivo
Rattus norvegicus [37] = assay: as §2; format: ADME, organism-based; conditions: in vivo, 2.8 mg/kg
[38] = Maximum time taken by the drug to reach peak concentration after peroral administration of 5.2 mg/kg of drug in male Dawley rats; format: ADME, organism-based; parameters: dose 5.2 mg/kg, route oral; conditions: Sprague-Dawley, rat, in vivo, po
Rattus norvegicus [39] = assay: as §3; format: ADME, organism-based; parameters: dose 2.8 mg/kg, route intravenous; conditions: in vivo
Rattus norvegicus [40] = assay: as §4; format: ADME, organism-based; conditions: in vivo, 2.8 mg/kg

SMILES	EC50 [1] [nM]	CC50 [3] [nM]	Cmax [4] [µM]	Tmax [5] [min]	bioavailability [6] [%]	bioavailability [10] [%]	bioavailability [11] [%]	Tmax [13] [min]	Cmax [16] [µM]	Ki [17] [nM]	Cmax [27] [µM]	bioavailability [30] [%]	further results
N#Cc1ccc(S(=O)(=O)Nc2cccc([C@H](c3c(O)oc4c(c3=O)CCCCCC4)C3CC3)c2)cc1	8300	> 30000	13	15	31								Vd [2]: 0.15 L/kg; clearance [7]: 0.933 mL/min/kg; half-life [8]: 450 min
O=c1c2c(oc(O)c1C(c1cccc(NS(=O)(=O)c3ccc(F)cc3)c1)C1CC1)CCCCCC2 (stereo unspecified)	2000	68000				107	50	30	31	3.1			clearance [9]: 0.717 mL/min/kg; half-life [12]: 372 min; Vd [14]: 0.08 L/kg; Tmax [15]: 15 min; Vd [18]: 0.16 L/kg; clearance [19]: 3.17 mL/min/kg; Cmax [20]: 61 µM; half-life [21]: 34.2 min
N#Cc1ccc(S(=O)(=O)Nc2cccc([C@@H](c3c(O)oc4c(c3=O)CCCCCC4)C3CC3)c2)cc1	1200	> 30000	19	30	42								Vd [22]: 0.12 L/kg; half-life [23]: 372 min; clearance [24]: 0.817 mL/min/kg
O=c1c2c(oc(O)c1[C@H](c1cccc(NS(=O)(=O)c3ccc(F)cc3)c1)C1CC1)CCCCCC2	800	> 30000								1.4	10	58	clearance [25]: 1.92 mL/min/kg; Tmax [26]: 15 min; Vd [28]: 0.13 L/kg; half-life [29]: 132 min
N#Cc1ccc(S(=O)(=O)Nc2cccc(C(c3c(O)c4c(oc3=O)CCCCCC4)C3CC3)c2)cc1 (stereo unspecified)	1300	90000				77		30			24	42	Vd [31]: 0.085 L/kg; Tmax [32]: 15 min; clearance [33]: 1.25 mL/min/kg; clearance [34]: 0.733 mL/min/kg; half-life [35]: 378 min; half-life [36]: 180 min
O=c1c2c(oc(O)c1[C@@H](c1cccc(NS(=O)(=O)c3ccc(F)cc3)c1)C1CC1)CCCCCC2	> 10000	> 30000					53		24	2.1			CL (Rattus norvegicus [37]): 0.067 mL/min/kg; Tmax [38]: 15 min; Vss (Rattus norvegicus [39]): 0.15 L/kg; T1/2 (Rattus norvegicus [40]): 360 min
